{"source": "paper PMC7941214", "about": "(Journal of medicinal chemistry, 2019)", "key": {"A. baumannii NCTC 13420": {"tested_on": "A. baumannii NCTC 13420", "experiment": "Broth microdilution MIC/MBC, A. baumannii", "type": "cell-based, Acinetobacter baumannii"}, "P. aeruginosa NCTC 13437": {"tested_on": "P. aeruginosa NCTC 13437", "experiment": "Broth microdilution MIC/MBC, P. aeruginosa", "type": "cell-based, Pseudomonas aeruginosa", "in_short": "(§1)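 CLSI broth microdilution in cation-adjusted Mueller–Hinton broth. Log-phase cultures were diluted to 7.5 × 10^5 CFU/mL, then mixed 1:1 with 2-fold serial dilutions of gold complexes from DMSO or water stocks, in triplicate, and held 37 °C, 18 h, static. MIC: lowest concentration giving >90% inhibition by OD600 against medium-only and bacteria-only wells. […] E. coli ATCC 25922 quality control was checked each run with ciprofloxacin and […].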"}, "E. cloacae NCTC 13405": {"tested_on": "E. cloacae NCTC 13405", "experiment": "Broth microdilution MIC/MBC, E. cloacae", "type": "cell-based, Enterobacter cloacae", "in_short": "as §1"}, "[1]": {"tested_on": "K. pneumoniae ATCC 700603", "experiment": "Broth microdilution MIC/MBC, K. pneumoniae", "type": "cell-based, Klebsiella pneumoniae", "in_short": "as §1"}, "S. aureus JE2 (USA300)": {"tested_on": "S. aureus JE2 (USA300)", "experiment": "Broth microdilution MIC/MBC, S. aureus", "type": "cell-based, Staphylococcus aureus", "details": "value in parentheses", "in_short": "as §1"}, "E. faecium ATCC 700221": {"tested_on": "E. faecium ATCC 700221", "experiment": "Broth microdilution MIC/MBC, E. faecium", "type": "cell-based, Enterococcus faecium", "in_short": "as §1"}, "E. coli ATCC 25922": {"tested_on": "E. coli ATCC 25922", "experiment": "Broth microdilution MIC/MBC, E. coli", "type": "cell-based, Escherichia coli", "in_short": "as §1"}, "all strains": {"tested_on": "all strains", "experiment": "Broth microdilution, all strains taken together", "type": "cell-based", "details": "vs auranofin"}, "Log P determination": {"experiment": "Log P determination", "details": "n-octanol/water, Au by FAAS"}, "[2]": {"details": "value before the parentheses, two values = two repeats"}}, "data": [{"compound": "CC[PH](CC)(CC)[Au][S]c1ccc(N)cc1", "note": "[Compound 17, (4-Aminobenzenethiolato)(triethylphosphine) Gold(I)]", "values": [{"measurement": "MIC A. baumannii NCTC 13420", "setting": "A. baumannii NCTC 13420; [2]", "value": 18, "unit": "µM"}, {"measurement": "MBC A. baumannii NCTC 13420", "setting": "A. baumannii NCTC 13420; value in parentheses", "value": 18, "unit": "µM"}, {"measurement": "MIC P. aeruginosa NCTC 13437", "setting": "P. aeruginosa NCTC 13437; [2]", "value": 146, "unit": "µM"}, {"measurement": "MBC P. aeruginosa NCTC 13437", "setting": "P. aeruginosa NCTC 13437; value in parentheses", "value": 146, "unit": "µM"}, {"measurement": "MIC E. cloacae NCTC 13405", "setting": "E. cloacae NCTC 13405; [2]", "value": 36, "unit": "µM"}, {"measurement": "MBC E. cloacae NCTC 13405", "setting": "E. cloacae NCTC 13405; value in parentheses", "value": 36, "unit": "µM"}, {"measurement": "MIC K. pneumoniae ATCC 700603", "setting": "[1]; [2]", "value": 36, "unit": "µM"}, {"measurement": "MBC K. pneumoniae ATCC 700603", "setting": "[1]; value in parentheses", "value": 36, "unit": "µM"}, {"measurement": "fold enhancement of activity over auranofin, K. pneumoniae", "setting": "[1]; vs auranofin", "value": 10}, {"measurement": "MBC S. aureus JE2 (USA300)", "setting": "S. aureus JE2 (USA300)", "value": 0.07, "unit": "µM"}, {"measurement": "MIC E. faecium ATCC 700221", "setting": "E. faecium ATCC 700221; [2]", "value": 0.02, "unit": "µM"}, {"measurement": "MBC E. faecium ATCC 700221", "setting": "E. faecium ATCC 700221; value in parentheses", "value": 0.1, "unit": "µM"}, {"measurement": "fold enhancement of activity over auranofin, E. faecium", "setting": "E. faecium ATCC 700221; vs auranofin", "value": "more than 7"}, {"measurement": "MIC E. coli ATCC 25922", "setting": "E. coli ATCC 25922; [2]", "value": 9, "unit": "µM"}, {"measurement": "MBC E. coli ATCC 25922", "setting": "E. coli ATCC 25922; value in parentheses", "value": 9, "unit": "µM"}, {"measurement": "fold enhancement of activity over auranofin, all strains", "setting": "all strains", "value": "up to 10"}, {"measurement": "log P", "setting": "Log P determination", "value": 1.36}]}]}
